Ten compounds from publication PMC3244355 (Journal of the American Chemical Society, 2011) can be followed below.

One series is described as follows: photophysical properties. Format: physicochemical. The following applies: MeOH, 20 μM sample; for λemi: excited at λmax. A digest of the protocol: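 Samples are prepared at 20 μM. Dye–inhibitor conjugate spectra are recorded in 1% DMSO/PBS, pH 7.4, at 25 °C with excitation at 405 nm. Tabulated dye entries are excited at their λmax. Absorption maximum, molar absorptivity, emission maximum and fluorescence quantum yield are reported.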

The nature of another series: solubility. Format: physicochemical. The following applies: variety of solvents.
The next series relates to HeLa cells. Description: cell-based assay for bipolar spindle assembly / mitotic arrest. The following applies: HeLa cells, 4 h, fixed, anti-tubulin antibodies. Further details: species or system human. A digest of the protocol:
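HeLa cells are incubated for 4 h with the test compound, alongside an untreated control. They are then fixed and probed with anti-tubulin antibodies, with DNA counterstained. Spindle organization (bipolar vs. monopolar spindle formation) is assessed by fluorescence microscopy.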

Turning to “6-Bromo-3,3-difluoro-2-(4-(thiophen-2-yl)benzylidene)-2,3-dihydro-[1,2,4,3]triazaborolo[4,5-a]pyridin-2-ium-3-uide [Compound 8]”, in the series “photophysical properties”, the Φf is recorded as 0.71, the ε is 26 600 M^−1cm^−1, the λmax is 490 nm and the λemi was found to be 562 nm.

As for `CC(C)=[N+]1N=C2C=CC(I)=CN2[B-]1(F)F` [Compound 18, 3,3-Difluoro-6-iodo-2-(propan-2-ylidene)-2,3-dihydro-[1,2,4,3]triazaborolo[4,5-a]pyridin-2-ium-3-uide], in the series “photophysical properties”, the Φf came out at 0.20, the ε was 8 300 M^−1cm^−1, the λmax is recorded as 400 nm and the λemi amounted to 496 nm. Moreover, the solubility in solvents result in the series “solubility” is given as “soluble in a variety of solvents”.

On to `CO[B-]1(OC)N2C=C(I)C=CC2=N[N+]1=C(C)C` [Compound 22, 6-Iodo-3,3-dimethoxy-2-(propan-2-ylidene)-2,3-dihydro[1,2,4,3]triazaborolo[4,5-a]pyridin-2-ium-3-uide], for which, in “photophysical properties”, the Φf was found to be 0.21, the ε is reported as 9 400 M^−1cm^−1, the λmax came out at 400 nm and the λemi is 476 nm. The solubility in solvents result in “solubility” was “soluble in a variety of solvents”.

Turning to `C#CC1=CN2C(=N[N+](=Cc3ccc(-c4cccs4)cc3)[B-]2(F)F)C=C1` [Compound 14, 6-Ethynyl-3,3-difluoro-2-(4-(thiophen-2-yl)benzylidene)-2,3-dihydro-[1,2,4,3]triazaborolo[4,5-a]pyridin-2-ium-3-uide], in “photophysical properties”, the Φf was found to be 0.38, the ε is 36 700 M^−1cm^−1, the λmax was found to be 481 nm and the λemi is reported as 572 nm.

Consider `F[B-]1(F)N2C=C(Br)C=CC2=N[N+]1=Cc1ccc(-c2cccs2)cc1` [Compound 6, 6-Bromo-3,3-difluoro-2-(4-(thiophen-2-yl)benzylidene)-2,3-dihydro-[1,2,4,3]triazaborolo[4,5-a]pyridin-2-ium-3-uide], for which, in the series “photophysical properties”, the Φf was determined as 0.95, the ε is given as 32 900 M^−1cm^−1, the λmax was determined as 482 nm and the λemi was 562 nm.

Take `F[B-]1(F)N2C=CC=CC2=N[N+]1=Cc1ccc(-c2cccs2)cc1` [Compound 2, 3,3-Difluoro-2-(4-(thiophen-2-yl)benzylidene)-2,3-dihydro-[1,2,4,3]triazaborolo[4,5-a]pyridine-2-ium-3-uide]: in the series “photophysical properties”, the Φf turned out to be 0.75, the ε is recorded as 28 800 M^−1cm^−1, the λmax stood at 472 nm and the λemi was found to be 551 nm.

For `F[B-]1(F)N2C=C(Cl)C=CC2=N[N+]1=Cc1ccc(-c2cccs2)cc1` [Compound 4], in the series “photophysical properties”, the Φf is reported as 0.69, the ε is given as 26 800 M^−1cm^−1, the λmax came out at 491 nm and the λemi is recorded as 563 nm.

As to `F[B-]1(F)N2C=C(Br)C=CC2=N[N+]1=Cc1ccccc1` [Compound 10, 2-Benzylidene-6-bromo-3,3-difluoro-2,3-dihydro-[1,2,4,3]triazaborolo[4,5-a]pyridin-2-ium-3-uide], in “photophysical properties”, the Φf is on record as 0.31, the ε is 22 600 M^−1cm^−1, the λmax is reported as 471 nm and the λemi amounted to 539 nm.

`COc1ccc(C(SC[C@H](N)C(=O)O)(c2ccccc2)c2ccccc2)cc1` [Compound 19, reference compound]: the spindle morphology entry in the series on HeLa cells is given as “dose-dependent formation of monopolar spindles”.

On to `F[B-]1(F)N2C=C(n3cc(-c4ccccc4)nn3)C=CC2=N[N+]1=Cc1ccc(-c2cccs2)cc1` [Compound 12, 3,3-Difluoro-6-(4-phenyl-1H-1,2,3-triazol-1-yl)-2-(4-(thiophen-2-yl)benzylidene)-2,3-dihydro-[1,2,4,3]triazaborolo[4,5-a]pyridin-2-ium-3-uide], for which, in the series “photophysical properties”, the Φf is on record as 0.37, the ε is 33 800 M^−1cm^−1, the λmax worked out at 491 nm and the λemi is recorded as 572 nm.
